Data set [1] can be described thus: Cytotoxicity against human BSMC cells assessed as cell viability at 20 uM after 72 hrs by WST-1 assay. Format: cell-based. The method, boiled down: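 Normal human bronchial smooth muscle cells grown in DMEM with 10% FBS and exposed to compound for 72 h. Viability compared with untreated control.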
Data set [2] has as its system Calu-3. Briefly: Induction of apoptosis in human Calu3 cells assessed as induction of caspase-3/7 at 10 uM after 4 hrs by spectrofluorimetry relative to control. It counts as functional. The conditions noted are these: in the assay text read “at 20 uM” for “at 10 uM”. The method in brief:
(§1)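 Cells seeded at 7 × 10³/well and treated with compound for 4 h. Apo-ONE homogeneous caspase-3/7 substrate then added. Fluorescence read at excitation 485 nm and emission 530 nm. Result given as the ratio of treated-cell signal to vehicle-only cells.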

Data set [3] can be described thus: Cytotoxicity against human COLO320 cells assessed as cell viability after 72 hrs by WST-1 assay. Format: functional, cell-based. The conditions noted are these: COLO 320, 72 h. The method, boiled down:
(§2)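 Cells grown in DMEM with L-glutamine (2 mM), 10% foetal bovine serum, 2.5% horse serum and penicillin/streptomycin at 37 °C under 5% CO₂. Seeded at 2 × 10³ cells/well and exposed to compound for 72 h, with DMSO ≤0.2% final. WST-1 added, absorbance read at 450 nm, and % reduction vs control calculated. IC₅₀ and Emax from nonlinear least-squares curve fit. Mean ± SEM, n = 3.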
A general note: Tetrazolium dyes change colour on reduction, which living cells bring about.

For data set [4], the system named is Calu-3. Briefly: Cytotoxicity against human Calu3 cells assessed as cell viability after 72 hrs by WST-1 assay. The conditions noted are these: Calu-3, 72 h. It counts as functional, cell-based. The method, boiled down: as §2
The test system of data set [5] is COLO 320. Briefly: Induction of apoptosis in human COLO320 cells assessed as induction of caspase-3/7 at 20 uM after 4 hrs by spectrofluorimetry relative to control. It counts as functional. As to conditions: in the assay text read “at 10 uM” for “at 20 uM”. The method, boiled down: as §1

The source of these data is ChEMBL document CHEMBL2146375, “Synthesis and evaluation of indole-containing 3,5-diarylisoxazoles as potential pro-apoptotic antitumour agents” (Eur J Med Chem, 2012).

Broadly, the IC50 is the point on the concentration scale where inhibition reaches its midpoint. Consider `COc1ccc(-c2cc(-c3ccc4[nH]ccc4c3)on2)cc1`, for which the Activity entry in data set [1] is reported as “Non-toxic”. The “fold change (FC)” value in data set [2] was found to be 2.44; in data set [5] it was 2.18. Moreover, the results for the IC50 in data set [3] and in data set [4] were 13.5 µM and 22.5 µM, respectively.
For the compound `COc1ccc(-c2cc(-c3cc4ccccc4n3C)on2)cc1`, the 50% inhibitory concentration (IC50) in data set [3] and in data set [4] was over 100 µM each time.
In the case of `COc1ccc2[nH]c(-c3cc(-c4cccc(F)c4)no3)cc2c1`, the 50% inhibitory concentration (IC50) is over 100 µM in data set [3] and 97.9 µM in data set [4].
For `COc1ccc(-c2cc(-c3cc4ccccc4[nH]3)no2)cc1` the same measures were over 100 µM and over 100 µM.
For `COc1cccc(-c2cc(-c3cc4cc(OC)ccc4[nH]3)no2)c1` the same measures were over 100 µM and over 100 µM.
The like results for `COC(=O)c1ccc(-c2cc(-c3ccc4[nH]ccc4c3)on2)cc1` were, in that order, over 100 µM and over 100 µM.
As to `COc1cccc(-c2cc(-c3cc4ccccc4n3C)on2)c1`, the 50% inhibitory concentration (IC50) in data set [3] and in data set [4] was over 100 µM each time.
Regarding `Cn1c(-c2cc(-c3cccc(F)c3)on2)cc2ccccc21`, the IC50 in data set [3] and in data set [4] was over 100 µM each time.
In the case of `Cn1c(-c2cc(-c3ccc(F)cc3)no2)cc2ccccc21`, the IC50 in data set [3] and in data set [4] was over 100 µM in each case.
As for `COc1ccc(-c2cc(-c3c(Cl)c4ccccc4n3C)no2)cc1`, the IC50 in data set [3] is 78.1 µM; in data set [4], 60.9 µM.
The like results for `COc1cccc(-c2cc(-c3cc4ccccc4[nH]3)no2)c1` were, in that order, over 100 µM and over 100 µM.
Consider `Fc1ccc(-c2cc(-c3ccc4[nH]ccc4c3)on2)cc1`, for which, in data set [1], the Activity entry is listed as “Toxic”. Besides, the “fold change (FC)” value in data set [2] amounted to 1.94; in data set [5], 1.81. Also, the values for the IC50 in data set [3] and in data set [4] were 13.9 µM and 16.8 µM, respectively.
For `COc1cc(-c2cc(-c3ccc4[nH]ccc4c3)on2)cc(OC)c1OC` the same measures were “Non-toxic”, 3.39, 2.38, 9 µM and 13.3 µM.
Consider `O=c1[nH]cc(F)c(=O)[nH]1` [FLUOROURACIL], for which, in data set [3], the IC50 is 12.5 µM.
Take `Cn1c(-c2cc(-c3ccc(C(F)(F)F)cc3)on2)c(Cl)c2ccccc21`: the half-inhibitory concentration (IC50) in data set [3] and in data set [4] was over 100 µM in each case.
For the compound `COc1ccc(-c2cc(-c3cc4ccccc4n3C)no2)cc1`, the IC50 in data set [3] and in data set [4] was over 100 µM each time.
In the case of `COc1cccc(-c2cc(-c3cc4ccccc4n3C)no2)c1`, the figures for the IC50 in data set [3] and in data set [4] were 69.5 µM and 17.3 µM, respectively.
The like results for `COc1ccc2[nH]c(-c3cc(-c4cccc(F)c4)on3)cc2c1` were, in that order, over 100 µM and over 100 µM.
Turning to `O=[N+]([O-])c1ccc(-c2cc(-c3ccc4[nH]ccc4c3)on2)cc1`, in data set [1], the Activity result is given as “Toxic”. Besides, the “fold change (FC)” value in data set [2] is listed as 2.84; in data set [5], 3.76. Besides, the 50% inhibitory concentration (IC50) in data set [3] amounted to 14 µM; in data set [4], 25.8 µM.
